Test results: ChEMBL document CHEMBL4219120, “Synthesis and SAR study of new hydroxy and chloro-substituted 2,4-diphenyl 5H-chromeno[4,3-b]pyridines as selective topoisomerase IIα-targeting anticancer agents” (Bioorg Med Chem, 2018)
Counter-ions that a name gives are not always drawn. Calls of active or inactive are those of the source. No cut-off for these calls is given here.

Experiments:
[1] = target: DNA topoisomerase 2-alpha (Homo sapiens) (UniProt P11388); assay: Inhibition of recombinant human topoisomerase 2alpha assessed as decrease in relaxation of supercoiled pBR322 DNA at 100 uM after 30 mins by agarose gel electrophoresis relative to control
DNA topoisomerase 2-alpha (Homo sapiens), sequence (P11388 whole entry): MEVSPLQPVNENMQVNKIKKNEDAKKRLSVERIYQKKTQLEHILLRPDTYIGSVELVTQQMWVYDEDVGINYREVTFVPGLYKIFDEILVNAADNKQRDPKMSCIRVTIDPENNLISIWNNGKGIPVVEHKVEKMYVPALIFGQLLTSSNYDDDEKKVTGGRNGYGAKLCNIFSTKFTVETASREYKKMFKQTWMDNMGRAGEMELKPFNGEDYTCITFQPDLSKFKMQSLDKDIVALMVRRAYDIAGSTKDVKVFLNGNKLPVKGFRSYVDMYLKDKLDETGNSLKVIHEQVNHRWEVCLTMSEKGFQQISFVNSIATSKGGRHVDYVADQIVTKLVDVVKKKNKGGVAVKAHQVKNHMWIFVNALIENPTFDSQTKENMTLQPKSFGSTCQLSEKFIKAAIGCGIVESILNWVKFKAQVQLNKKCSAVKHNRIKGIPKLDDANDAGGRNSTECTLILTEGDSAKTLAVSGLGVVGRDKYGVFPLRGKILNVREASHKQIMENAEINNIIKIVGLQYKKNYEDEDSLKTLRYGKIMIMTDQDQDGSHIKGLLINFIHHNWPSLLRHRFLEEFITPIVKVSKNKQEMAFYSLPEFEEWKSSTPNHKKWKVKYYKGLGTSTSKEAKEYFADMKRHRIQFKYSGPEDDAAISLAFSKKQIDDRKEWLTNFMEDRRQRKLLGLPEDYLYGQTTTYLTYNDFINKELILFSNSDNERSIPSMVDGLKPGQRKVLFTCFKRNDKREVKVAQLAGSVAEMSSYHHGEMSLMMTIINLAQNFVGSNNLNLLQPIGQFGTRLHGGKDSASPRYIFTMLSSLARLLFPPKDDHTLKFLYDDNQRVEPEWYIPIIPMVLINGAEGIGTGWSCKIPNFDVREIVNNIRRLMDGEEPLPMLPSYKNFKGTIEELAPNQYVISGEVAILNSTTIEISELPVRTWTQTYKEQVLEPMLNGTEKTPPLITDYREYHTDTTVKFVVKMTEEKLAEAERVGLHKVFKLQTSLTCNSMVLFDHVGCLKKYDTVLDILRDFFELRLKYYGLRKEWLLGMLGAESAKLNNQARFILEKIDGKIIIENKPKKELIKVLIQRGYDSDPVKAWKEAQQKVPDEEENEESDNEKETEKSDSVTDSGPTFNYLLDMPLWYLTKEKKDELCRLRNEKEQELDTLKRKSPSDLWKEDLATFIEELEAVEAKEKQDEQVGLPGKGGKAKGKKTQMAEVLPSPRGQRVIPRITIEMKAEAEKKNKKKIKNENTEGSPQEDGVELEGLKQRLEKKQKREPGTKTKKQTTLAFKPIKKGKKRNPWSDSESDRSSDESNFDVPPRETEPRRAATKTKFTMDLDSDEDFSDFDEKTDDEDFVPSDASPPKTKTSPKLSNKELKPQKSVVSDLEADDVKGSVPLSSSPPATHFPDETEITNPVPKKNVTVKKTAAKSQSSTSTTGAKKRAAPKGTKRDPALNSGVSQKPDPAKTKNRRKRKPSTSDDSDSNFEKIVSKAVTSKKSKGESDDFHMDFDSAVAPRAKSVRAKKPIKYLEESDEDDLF
Summary of the method: (§1)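 Recombinant human topo IIα (1 unit) with 100 ng supercoiled pBR322 in 10 mM Tris-HCl pH 7.9, 50 mM NaCl, 50 mM KCl, 5 mM MgCl2, 1 mM EDTA, 1 mM ATP, 15 µg/mL BSA, 30 min at 37 °C. Quenched with 7 mM EDTA. 0.8% agarose/TAE gel, 50 V, 1 h; EtBr stain; UV densitometry. Compounds came from 20 mM DMSO stocks. 20 µM was tested only when inhibition at 100 µM exceeded 30%. Etoposide was the positive control.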

[2] = target: DNA topoisomerase 2-alpha (Homo sapiens) (UniProt P11388); assay: Inhibition of recombinant human topoisomerase 2alpha assessed as decrease in relaxation of supercoiled pBR322 DNA at 20 uM after 30 mins by agarose gel electrophoresis relative to control; summary of the method: as §1
[3] = target: T1, DNA topoisomerase 1 (Homo sapiens) (UniProt P11387); assay: Inhibition of recombinant human topoisomerase 1 assessed as decrease in relaxation of supercoiled pBR322 DNA at 100 uM after 30 mins by agarose gel electrophoresis relative to control
T1 sequence (whole entry): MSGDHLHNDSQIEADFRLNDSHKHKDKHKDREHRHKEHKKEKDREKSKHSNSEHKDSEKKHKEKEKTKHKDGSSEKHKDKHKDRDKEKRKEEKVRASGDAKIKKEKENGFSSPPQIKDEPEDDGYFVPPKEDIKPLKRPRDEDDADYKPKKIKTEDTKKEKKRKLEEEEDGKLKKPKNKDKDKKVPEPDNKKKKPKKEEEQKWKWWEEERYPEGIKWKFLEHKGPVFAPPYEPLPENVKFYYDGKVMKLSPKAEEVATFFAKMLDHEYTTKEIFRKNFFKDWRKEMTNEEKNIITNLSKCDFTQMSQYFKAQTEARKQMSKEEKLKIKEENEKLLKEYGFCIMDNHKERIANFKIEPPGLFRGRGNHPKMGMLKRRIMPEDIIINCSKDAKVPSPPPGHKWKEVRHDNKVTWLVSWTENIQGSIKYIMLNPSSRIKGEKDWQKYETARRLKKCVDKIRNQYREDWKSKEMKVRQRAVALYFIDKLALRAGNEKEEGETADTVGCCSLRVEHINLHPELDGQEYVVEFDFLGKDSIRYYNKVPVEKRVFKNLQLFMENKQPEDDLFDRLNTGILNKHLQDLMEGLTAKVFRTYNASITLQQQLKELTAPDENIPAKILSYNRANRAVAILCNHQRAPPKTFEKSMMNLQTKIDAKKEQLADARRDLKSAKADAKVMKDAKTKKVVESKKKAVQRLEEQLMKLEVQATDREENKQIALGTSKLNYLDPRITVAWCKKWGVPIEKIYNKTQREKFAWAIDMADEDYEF
Summary of the method: (§2)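 Supercoiled pBR322 (100 ng) with 1 unit recombinant human topo I in 10 mM Tris-HCl pH 7.9, 150 mM NaCl, 0.1% BSA, 0.1 mM spermidine, 5% glycerol, 30 min at 37 °C. Stopped with SDS/dye stop solution. Run on 0.8% agarose in TAE, 50 V, 1 h; EtBr-stained; bands quantitated under UV. Compounds came from 20 mM DMSO stocks. 20 µM was tested only when inhibition at 100 µM exceeded 30%. Camptothecin was the positive control.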

[4] = target: T1, DNA topoisomerase 1 (Homo sapiens); assay: Inhibition of recombinant human topoisomerase 1 assessed as decrease in relaxation of supercoiled pBR322 DNA at 20 uM after 30 mins by agarose gel electrophoresis relative to control; summary of the method: as §2
HCT-15 = assay: Antiproliferative activity against human HCT15 cells after 72 hrs by CCK-8 assay; assay type: functional, cell-based; details: HCT-15, 72 h
Summary of the method: (§3)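 Cells seeded at 2-4 x 10^4 per well and grown overnight in medium with 10% FBS (37 °C, 5% CO2). After 4 h FBS starvation, medium was replaced with medium containing graded compound concentrations for 72 h. CCK-8 was added for 4 h more, then absorbance read at 450 nm. IC50 came from a four-parameter logistic fit. Mean ± S.D. of three experiments, each in triplicate.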

T47D = assay: Antiproliferative activity against human T47D cells after 72 hrs by CCK-8 assay; assay type: functional, cell-based; summary of the method: as §3
HeLa = assay: Antiproliferative activity against human HeLa cells after 72 hrs by CCK-8 assay; assay type: functional, cell-based; summary of the method: as §3
[5] = target: DNA topoisomerase 2-alpha (Homo sapiens) (UniProt P11388); assay: Inhibition of recombinant human topoisomerase 2alpha assessed as decrease in relaxation of supercoiled pBR322 DNA at 100 uM after 30 mins by agarose gel electrophoresis relative to etoposide
[6] = target: DNA topoisomerase 2-alpha (Homo sapiens) (UniProt P11388); assay: Inhibition of recombinant human topoisomerase 2alpha assessed as decrease in relaxation of supercoiled pBR322 DNA at 20 uM after 30 mins by agarose gel electrophoresis relative to etoposide
[7] = target: T1, DNA topoisomerase 1 (Homo sapiens); assay: Inhibition of recombinant human topoisomerase 1 assessed as decrease in relaxation of supercoiled pBR322 DNA at 100 uM after 30 mins by agarose gel electrophoresis relative to camptothecin
[8] = target: T1, DNA topoisomerase 1 (Homo sapiens); assay: Inhibition of recombinant human topoisomerase 1 assessed as decrease in relaxation of supercoiled pBR322 DNA at 20 uM after 30 mins by agarose gel electrophoresis relative to camptothecin

Oc1ccc(-c2cc(-c3ccccc3Cl)c3c(n2)-c2ccccc2OC3)cc1
inhibition [1]: 63.5%
inhibition [2]: 48.1%
inhibition [3]: 56.1%
inhibition [4]: inactive
IC50 (HCT-15): 4.72 µM
IC50 (T47D): 0.94 µM
IC50 (HeLa): 0.68 µM

Oc1ccccc1-c1cc(-c2ccc(Cl)cc2)nc2c1oc1ccccc12
fold change (FC) [5]: 0.99
fold change (FC) [6]: 0.63
fold change (FC) [7]: 1.39
fold change (FC) [8]: 0.93

Oc1ccc(-c2cc(-c3cccc(Cl)c3)nc3c2oc2ccccc23)cc1
fold change (FC) [5]: 1.01
fold change (FC) [6]: 0.77
fold change (FC) [7]: 1.56
fold change (FC) [8]: 1.29

Oc1cccc(-c2cc(-c3cccc(Cl)c3)nc3c2COc2ccccc2-3)c1
inhibition [1]: 84%
inhibition [2]: 63.7%
inhibition [3]: 30%
inhibition [4]: inactive
IC50 (HCT-15): 2.13 µM
IC50 (T47D): 0.72 µM
IC50 (HeLa): 0.68 µM
fold change (FC) [5]: 1.26
fold change (FC) [6]: 1.79
fold change (FC) [7]: 0.36
fold change (FC) [8]: inactive

Oc1cccc(-c2cc(-c3ccccc3Cl)nc3c2COc2ccccc2-3)c1
inhibition [1]: 90.8%
inhibition [2]: 57.3%
inhibition [3]: 79.1%
inhibition [4]: 1.7%
IC50 (HCT-15): 0.87 µM
IC50 (T47D): 0.7 µM
IC50 (HeLa): 2.5 µM
fold change (FC) [5]: 1.37
fold change (FC) [6]: 1.61
fold change (FC) [7]: 0.99
fold change (FC) [8]: 0.05

Oc1ccccc1-c1cc(-c2ccccc2Cl)nc2c1oc1ccccc12
fold change (FC) [5]: 0.98
fold change (FC) [6]: 0.62
fold change (FC) [7]: 0.18

Oc1cccc(-c2cc(-c3ccccc3Cl)nc3c2oc2ccccc23)c1
fold change (FC) [5]: 0.95
fold change (FC) [6]: 0.42
fold change (FC) [7]: 1.22
fold change (FC) [8]: 0.98

Oc1ccc(-c2cc(-c3ccc(Cl)cc3)nc3c2oc2ccccc23)cc1
fold change (FC) [5]: 1.15
fold change (FC) [6]: 1.75
fold change (FC) [7]: 1.62
fold change (FC) [8]: 1.4

Oc1ccc(-c2cc(-c3cccc(Cl)c3)nc3c2COc2ccccc2-3)cc1
inhibition [1]: 95.9%
inhibition [2]: 57.3%
inhibition [3]: inactive
IC50 (HCT-15): 1.77 µM
IC50 (T47D): 0.88 µM
IC50 (HeLa): 0.89 µM
fold change (FC) [5]: 1.44
fold change (FC) [6]: 1.61
fold change (FC) [7]: inactive

Oc1ccccc1-c1cc(-c2ccccc2Cl)nc2c1COc1ccccc1-2
inhibition [1]: 79.1%
inhibition [2]: 47.3%
inhibition [3]: 4.7%
IC50 (HCT-15): > 50 µM
IC50 (T47D): > 50 µM
IC50 (HeLa): > 50 µM
fold change (FC) [5]: 1.19
fold change (FC) [6]: 1.33
fold change (FC) [7]: 0.06

Oc1ccc(-c2cc(-c3ccc(Cl)cc3)nc3c2COc2ccccc2-3)cc1
inhibition [1]: 87.8%
inhibition [2]: 41.9%
inhibition [3]: inactive
IC50 (HCT-15): 1.83 µM
IC50 (T47D): 1.72 µM
IC50 (HeLa): 0.86 µM
fold change (FC) [5]: 1.32
fold change (FC) [6]: 1.18
fold change (FC) [7]: inactive

Oc1ccc(-c2cc(-c3ccccc3Cl)nc3c2oc2ccccc23)cc1
fold change (FC) [5]: 1.07
fold change (FC) [6]: 0.56
fold change (FC) [7]: 1.39
fold change (FC) [8]: 1.99

Oc1cccc(-c2cc(-c3ccccc3Cl)c3c(n2)-c2ccccc2OC3)c1
inhibition [1]: 91.7%
inhibition [2]: 57%
inhibition [3]: inactive
IC50 (HCT-15): 1.52 µM
IC50 (T47D): 0.86 µM
IC50 (HeLa): 0.74 µM

Oc1ccccc1-c1cc(-c2cccc(Cl)c2)nc2c1COc1ccccc1-2
inhibition [1]: 75.1%
inhibition [2]: 51.9%
inhibition [3]: 4.4%
IC50 (HCT-15): 2.23 µM
IC50 (T47D): 1.23 µM
IC50 (HeLa): 0.68 µM
fold change (FC) [5]: 1.13
fold change (FC) [6]: 1.46
fold change (FC) [7]: 0.06

Oc1cccc(-c2cc(-c3cccc(Cl)c3)c3c(n2)-c2ccccc2OC3)c1
inhibition [1]: 63.6%
inhibition [2]: inactive
inhibition [3]: 12%
IC50 (HCT-15): 1.23 µM
IC50 (T47D): 0.86 µM
IC50 (HeLa): 0.82 µM

CC[C@@]1(O)C(=O)OCc2c1cc1n(c2=O)Cc2cc3ccccc3nc2-1 [CAMPTOTHECIN]
IC50 (HCT-15): 0.02 µM
IC50 (T47D): 0.49 µM
IC50 (HeLa): 0.13 µM

COc1cc([C@@H]2c3cc4c(cc3[C@@H](O[C@@H]3O[C@@H]5CO[C@@H](C)O[C@H]5[C@H](O)[C@H]3O)[C@H]3COC(=O)[C@H]23)OCO4)cc(OC)c1O [ETOPOSIDE]
IC50 (HCT-15): 2.45 µM
IC50 (T47D): 0.32 µM

Oc1ccccc1-c1cc(-c2ccc(Cl)cc2)nc2c1COc1ccccc1-2
inhibition [1]: 88.9%
inhibition [2]: 56.6%
inhibition [3]: 7.6%
IC50 (HCT-15): 1.66 µM
IC50 (T47D): > 50 µM
IC50 (HeLa): > 50 µM
fold change (FC) [5]: 1.34
fold change (FC) [6]: 1.59
fold change (FC) [7]: 0.1

Oc1cccc(-c2cc(-c3ccc(Cl)cc3)nc3c2COc2ccccc2-3)c1
inhibition [1]: 71.3%
inhibition [2]: 63.8%
inhibition [3]: 28.8%
IC50 (HCT-15): 2.3 µM
IC50 (T47D): 1.18 µM
IC50 (HeLa): 0.76 µM
fold change (FC) [5]: 1.07
fold change (FC) [6]: 1.8
fold change (FC) [7]: 0.36

Oc1cccc(-c2cc(-c3cccc(Cl)c3)nc3c2oc2ccccc23)c1
fold change (FC) [5]: 0.98
fold change (FC) [6]: 0.65
fold change (FC) [7]: 1.12
fold change (FC) [8]: 2.02

Oc1ccccc1-c1cc(-c2ccccc2Cl)c2c(n1)-c1ccccc1OC2
inhibition [1]: 78.1%
inhibition [2]: 45.5%
inhibition [3]: inactive
IC50 (HCT-15): > 50 µM
IC50 (T47D): 1.66 µM
IC50 (HeLa): > 50 µM

Oc1cccc(-c2cc(-c3ccc(Cl)cc3)nc3c2oc2ccccc23)c1
fold change (FC) [5]: 1.01
fold change (FC) [6]: 0.27
fold change (FC) [7]: 1.32
fold change (FC) [8]: 2.09

Oc1ccc(-c2cc(-c3ccc(Cl)cc3)c3c(n2)-c2ccccc2OC3)cc1
inhibition [1]: 100%
inhibition [2]: 19.9%
inhibition [3]: 38.5%
inhibition [4]: 1.7%
IC50 (HCT-15): 1.85 µM
IC50 (T47D): 1.38 µM
IC50 (HeLa): 2.08 µM

Oc1ccccc1-c1cc(-c2cccc(Cl)c2)c2c(n1)-c1ccccc1OC2
inhibition [1]: 18.9%
inhibition [3]: 21.1%
IC50 (HCT-15): > 50 µM
IC50 (T47D): > 50 µM
IC50 (HeLa): > 50 µM

Oc1cccc(-c2cc(-c3ccc(Cl)cc3)c3c(n2)-c2ccccc2OC3)c1
inhibition [1]: 66.7%
inhibition [2]: 4.7%
inhibition [3]: 20.2%
IC50 (HCT-15): 4.57 µM
IC50 (T47D): 0.75 µM
IC50 (HeLa): 1.94 µM

Oc1ccccc1-c1cc(-c2cccc(Cl)c2)nc2c1oc1ccccc12
fold change (FC) [5]: 0.97
fold change (FC) [6]: 0.91
fold change (FC) [7]: 1.01
fold change (FC) [8]: 0.38

COc1cccc2c1C(=O)c1c(O)c3c(c(O)c1C2=O)C[C@@](O)(C(=O)CO)C[C@@H]3O[C@H]1C[C@H](N)[C@H](O)[C@H](C)O1 [DOXORUBICIN HYDROCHLORIDE]
IC50 (HCT-15): 0.73 µM
IC50 (HeLa): 1.7 µM

Oc1ccccc1-c1cc(-c2ccc(Cl)cc2)c2c(n1)-c1ccccc1OC2
inhibition [1]: 34.7%
inhibition [2]: inactive
inhibition [3]: 20.1%
IC50 (HCT-15): > 50 µM
IC50 (T47D): > 50 µM
IC50 (HeLa): > 50 µM
